This passage reports GI50, TGI and Activity results from ChEMBL document CHEMBL1143714, “Nocardichelins A and B, siderophores from Nocardia strain acta 3026” (2007).

Calls of active or inactive are those of the source. The calls are words filed in the database; no cut-off is given here.

For one assay, the system named is HepG2. In words: Growth inhibition of human HepG2 cells after 48 hrs. Particulars: HepG2, 48 h. The format is functional. A digest of the protocol: (§1)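 Run per NCI guidelines. Cells grown in RPMI 1640 with 10% fetal calf serum, 5% CO2, humidified. Compounds added after 24 h as DMSO solutions at 0.1-10 µg/mL, 0.1% final DMSO, then 48 h further culture. Cell count by sulforhodamine B protein staining. GI50 (50% growth inhibition) and TGI derived.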

For another assay, the system named is Saccharomyces cerevisiae. In words: Growth inhibition against yeast after 48 hrs by agar plate diffusion assay. The format is functional, organism-based. A digest of the protocol:
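10 µL sample aliquots applied to 6 mm filter disks placed on inoculated test plates; fungal plates incubated 48 h at temperature optimal for the test organism; activity read from growth inhibition on agar.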

In the next assay the test system is AGS. The assay is described as follows: Growth inhibition of human AGS cells after 48 hrs. The format is functional. A digest of the protocol: as §1
Assay [1] can be described thus: Growth inhibition of human MCF cells after 48 hrs. The format is functional. A digest of the protocol:
as §1

As for `CCCCCCCCCCCCC/C=C\C(=O)N(O)CCCCCNC(=O)CCC(=O)N(O)CCCCCNC(=O)[C@@H]1COC(c2ccccc2O)=N1` [NOCARDICHELIN A], the GI50 (in general, the concentration giving 50% growth inhibition) with HepG2 is 282 nM; in the assay on AGS, 28.2 nM; in assay [1] it was 202 nM. Moreover, the TGI – broadly, the concentration at which net growth stops – with HepG2 was 471 nM; in the assay with AGS, 202 nM; in assay [1] it was 538 nM. The outcome in the assay with Saccharomyces cerevisiae was inactive.

For `CCCCCCCCCCC/C=C\C(=O)N(O)CCCCCNC(=O)CCC(=O)N(O)CCCCCNC(=O)[C@@H]1COC(c2ccccc2O)=N1` [NOCARDICHELIN B], the figures for the GI50 (in the assay on HepG2; with AGS; in assay [1]) were 69.9 nM, 44.7 nM and 1130 nM, respectively. The TGI in the assay with HepG2 worked out at 335 nM; in the assay on AGS, 1500 nM; in assay [1], 3490 nM. Further, the outcome in the assay on Saccharomyces cerevisiae was inactive.
